Here are results for 4 compounds from ChEMBL document CHEMBL4002564, “Design, synthesis and cytotoxicity studies of novel pyrazolo[1, 5-a]pyridine derivatives” (Eur J Med Chem, 2017).

Structures are written as SMILES. The source made the active and inactive calls. The rule behind the calls is not given here.

For experiment [1], the system named is HCT-116. The experiment can be described thus: Antiproliferative activity against human HCT116 cells at 50 uM after 48 hrs by SRB assay. It is filed as functional. To be noted: HCT-116, 48 h, read-out: GI.
Experiment [2] concerns HCT-116. Description: Antiproliferative activity against human HCT116 cells at 20 uM after 48 hrs by SRB assay. It is filed as functional. To be noted: HCT-116, 48 h, read-out: GI. An outline of the steps: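 Cells kept in RPMI-1640 with 2mM glutamine, 10% FBS, streptomycin and penicillin at 37°C, 5% CO2. Seeded cells grown 24 h, then exposed to compound in complete medium for 48 h. Fixed with cold TCA 1 h at 4°C, stained with 0.4% SRB 30 min, bound dye dissolved in 10mM Tris pH 10.4, OD read at 540 nm. Blank-subtracted percent growth inhibition taken against untreated cells as 100%.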

Experiment [3] deals with A549. Description: Antiproliferative activity against human A549 cells at 1 uM after 48 hrs by SRB assay. To be noted: A549, 48 h, read-out: GI. In kind it is functional. The method, boiled down:
(§1)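 Cells kept in RPMI-1640 with 2 mM glutamine, 10% FBS, penicillin/streptomycin, 37°C, 5% CO2. Seeded and grown 24 h, then test material in complete medium added and incubated 48 h. Fixed with cold TCA 1 h at 4°C, stained with 0.4% SRB in 1% acetic acid for 30 min, dye dissolved in 10 mM Tris pH 10.4, OD read at 540 nm.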

The test system of experiment [4] is PC-3. Description: Antiproliferative activity against human PC3 cells at 50 uM after 48 hrs by SRB assay. In kind it is functional. The following applies: PC-3, 48 h, read-out: GI.
The subject of experiment [5] is A549. Description: Antiproliferative activity against human A549 cells at 50 uM after 48 hrs by SRB assay. In kind it is functional. To be noted: A549, 48 h, read-out: GI.
Experiment [6] deals with PC-3. The experiment can be described thus: Antiproliferative activity against human PC3 cells at 1 uM after 48 hrs by SRB assay. It is filed as functional. The following applies: PC-3, 48 h, read-out: GI. The method, boiled down: as §1
In experiment [7] the test system is MCF7. The experiment can be described thus: Induction of apoptotic bodies formation in human MCF7 cells at 50 nM after 24 hrs by DAPI staining based immunofluorescence microscopy. It is filed as functional, cell-based.
For experiment [8], the system named is MCF7. The experiment can be described thus: Antiproliferative activity against human MCF7 cells at 50 uM after 48 hrs by SRB assay. It is filed as functional. The following applies: MCF7, 48 h, read-out: GI.
Experiment [9] deals with MCF7. The experiment can be described thus: Antiproliferative activity against human MCF7 cells at 1 uM after 48 hrs by SRB assay. To be noted: MCF7, 48 h, read-out: GI. In kind it is functional. An outline of the steps: as §1
Experiment [10] addresses T1, Epidermal growth factor receptor (Homo sapiens, UniProt P00533). The experiment can be described thus: Inhibition of recombinant EGFR (unknown origin) using poly (Glu4, Tyr) as substrate assessed as inhibition at 10 uM after 60 mins by ADP-glo kinase assay.
Experiment [11] addresses T1, Epidermal growth factor receptor. The experiment can be described thus: Inhibition of recombinant EGFR (unknown origin) using poly (Glu4, Tyr) as substrate after 60 mins by ADP-glo kinase assay. The method, boiled down:
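ADP-Glo luminescent assay. Each reaction held 30 ng recombinant EGFR, 5 µM ATP and 0.2 µg/µl poly(Glu4,Tyr) in tyrosine kinase buffer with a compound dilution; 60 min at ambient temperature. Stopped with ADP-Glo reagent (40 min), then kinase detection reagent, luminescence read after 30 min. Blank (no enzyme) subtracted; activity expressed as % of the 0 µM reaction. Dilutions run in duplicate.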

For experiment [12] the target is unchanged. Description: Inhibition of recombinant EGFR (unknown origin) using poly (Glu4, Tyr) as substrate assessed as inhibition at 1 uM after 60 mins by ADP-glo kinase assay.
The target is the same in experiment [13]. Description: Inhibition of recombinant EGFR (unknown origin) using poly (Glu4, Tyr) as substrate assessed as inhibition at 100 uM after 60 mins by ADP-glo kinase assay.
The target is the same in experiment [14]. Description: Inhibition of recombinant EGFR (unknown origin) using poly (Glu4, Tyr) as substrate assessed as inhibition at 30 uM after 60 mins by ADP-glo kinase assay.

T1 sequence (P00533 whole entry): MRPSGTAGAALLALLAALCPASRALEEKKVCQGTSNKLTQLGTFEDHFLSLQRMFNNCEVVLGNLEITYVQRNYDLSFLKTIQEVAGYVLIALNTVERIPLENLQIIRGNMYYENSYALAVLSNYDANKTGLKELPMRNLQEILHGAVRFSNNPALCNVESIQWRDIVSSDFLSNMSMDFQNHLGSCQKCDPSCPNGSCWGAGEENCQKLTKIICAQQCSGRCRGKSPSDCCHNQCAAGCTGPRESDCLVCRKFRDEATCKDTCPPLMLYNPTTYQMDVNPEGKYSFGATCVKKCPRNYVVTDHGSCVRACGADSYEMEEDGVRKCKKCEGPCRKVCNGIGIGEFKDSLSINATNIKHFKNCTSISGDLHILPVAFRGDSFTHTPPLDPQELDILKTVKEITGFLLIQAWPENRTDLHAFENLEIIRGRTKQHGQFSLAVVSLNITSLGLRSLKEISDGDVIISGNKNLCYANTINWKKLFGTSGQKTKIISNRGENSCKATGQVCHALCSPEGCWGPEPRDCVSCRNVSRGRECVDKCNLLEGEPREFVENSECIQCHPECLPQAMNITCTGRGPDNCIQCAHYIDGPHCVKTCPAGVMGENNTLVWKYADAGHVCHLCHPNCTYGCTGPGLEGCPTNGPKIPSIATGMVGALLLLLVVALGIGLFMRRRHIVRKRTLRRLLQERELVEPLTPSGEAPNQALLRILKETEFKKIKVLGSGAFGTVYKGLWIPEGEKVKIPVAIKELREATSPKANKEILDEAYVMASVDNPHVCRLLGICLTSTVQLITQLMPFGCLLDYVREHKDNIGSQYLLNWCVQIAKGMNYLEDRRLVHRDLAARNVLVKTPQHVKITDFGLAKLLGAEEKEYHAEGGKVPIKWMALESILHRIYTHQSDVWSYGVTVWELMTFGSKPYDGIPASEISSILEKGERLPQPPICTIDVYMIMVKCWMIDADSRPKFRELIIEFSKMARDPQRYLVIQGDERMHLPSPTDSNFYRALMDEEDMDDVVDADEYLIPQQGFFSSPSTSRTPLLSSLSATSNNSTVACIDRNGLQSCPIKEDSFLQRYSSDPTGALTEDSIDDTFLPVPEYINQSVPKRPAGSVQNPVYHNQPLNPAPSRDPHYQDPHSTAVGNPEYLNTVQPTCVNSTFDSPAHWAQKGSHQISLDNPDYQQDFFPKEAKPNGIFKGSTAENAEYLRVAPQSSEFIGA

As for `O=c1[nH]cc(F)c(=O)[nH]1` [FLUOROURACIL], the inhibition of growth at 50 µM with HCT-116 [1] is 58%. Further, the inhibition of growth at 20 µM in the experiment with HCT-116 [2] was 58%.
On to `CC(=O)O[C@H]1C(=O)[C@@]2(C)[C@H]([C@H](OC(=O)c3ccccc3)[C@]3(O)C[C@H](OC(=O)[C@H](O)[C@@H](NC(=O)c4ccccc4)c4ccccc4)C(C)=C1C3(C)C)[C@]1(OC(C)=O)CO[C@@H]1C[C@@H]2O` [PACLITAXEL], for which the inhibition of growth at 1 µM worked out at 78% in the experiment with A549 [3] and 72% in the experiment on PC-3 [6]. In addition, the inhibition of growth at 50 µM in the experiment with PC-3 [4] was 72%; in the experiment on A549 [5], 78%. Also, the outcome with MCF7 [7] was Active.
Consider `COc1cccc2c1C(=O)c1c(O)c3c(c(O)c1C2=O)C[C@@](O)(C(=O)CO)C[C@@H]3O[C@H]1C[C@H](N)[C@H](O)[C@H](C)O1` [DOXORUBICIN], for which the inhibition of growth at 50 µM in the experiment with MCF7 [8] came out at 62%. Also, in the experiment on MCF7 [9], the inhibition of growth at 1 µM came to 62%.
Consider `CCCCOC(=O)c1c(-c2ccccc2)nn2ccccc12`, for which the inhibition is 37% in [10], 16% in [12], 72% in [13] and 51% in [14]. Moreover, the IC50 in experiment [11] came out at 23.7 µM.
